Measurements published in ChEMBL document CHEMBL4706701, “Synthesis and biological activity of selenopsammaplin A and its analogues as antitumor agents with DOT1L inhibitory activity” (Bioorg Med Chem, 2021).
Active and inactive are the calls of the source. The rule behind the calls is not given here.

Key:
[1] = system: A549; experiment: Cytotoxicity against human A549 cells assessed as reduction in cell viability by SRB assay; format: functional, cell-based
Summary of the method: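 Cells seeded in 96-well plates and exposed to compounds for the stated times. Zero-day controls were incubated 30 min. Cells were fixed and stained with 0.4% SRB in 1% acetic acid, and bound dye was dissolved in 10 mM Tris (pH 10.0). A515 was read, and IC50 was calculated by non-linear regression.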

[2] = system: MDA-MB-231; experiment: Antimetastatic activity against human MDA-MB-231 cells xenografted in ip dosed BALB/c nu mouse assessed as down regulation of vimentin expression in tumor tissue administered thrice per week for 38 days measured 1 week post last dose by Western blot analysis; format: functional, organism-based; details: dose 5-15 mg/kg, time 45.0 day
Summary of the method: (§1)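 Frozen tumor portions from the orthotopic MDA-MB-231 nude mouse study homogenized in complete lysis buffer; protein by Bradford assay. Western blotting for H3K79me2, E-cadherin and vimentin, β-actin internal control, band intensities semi-quantified; three separate experiments.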

[3] = system: MDA-MB-231; experiment: Antimigratory activity in human MDA-MB-231 cells assessed as suppression of wound closure after 24 hrs by microscopic analysis; format: functional, cell-based; details: dose 50-400 nM
Summary of the method: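 MDA-MB-231 monolayers at 80–90% confluence scratched with a pipette tip, washed with PBS, then kept 24 h in medium with 1% FBS plus compound at various concentrations. Wounds photographed at 0 and 24 h; area measured by image analysis and expressed as wound healing (%) relative to the 0 h area. Mean ± SD (n = 3), three separate experiments.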

[4] = Toxicity in human MDA-MB-231 cells xenografted BALB/c nu mouse assessed as change in body weight at 5 to 15 mg/kg, ip administered thrice per week for 38 days measured once per week during compound dosing; format: organism-based; details: in vivo, 912 h, dose 5-15 mg/kg, time 38 day
Summary of the method: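 Female BALB/c-nu mice, 5–6 weeks old, received 1 × 10⁷ luciferase-expressing MDA-MB-231 cells in 50:50 DMEM/Matrigel into the fourth fat pad. At day 10, mice were randomized into groups of six. Dosing was i.p. three times weekly for 38 days, in vehicle EtOH/Cremophor/saline 5:5:90. Body weight was recorded weekly, and toxicity was judged by lethality and weight loss.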

[5] = system: MDA-MB-231; experiment: Antimetastatic activity against human MDA-MB-231 cells xenografted in ip dosed BALB/c nu mouse assessed as up regulation of E-cadherin expression in tumor tissue administered thrice per week for 38 days measured 1 week post last dose by Western blot analysis; format: functional, organism-based; details: dose 5-15 mg/kg, time 45.0 day; summary of the method: as §1
[6] = system: MDA-MB-231; experiment: Down regulation of VIM expression in human MDA-MB-231 cells at 50 to 200 nM measured after 48 hrs by Western blot analysis; format: functional, cell-based; details: dose 50-200 nM
Summary of the method: (§2)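 MDA-MB-231 cells exposed to compound for 48 h; lysates in 2× SDS sample buffer with orthovanadate and NaF, protein by BCA. 5–20 μg resolved on 8–15% SDS-PAGE, PVDF, BSA block, probed for E-cadherin, N-cadherin, ZEB1, vimentin; ECL detection, β-actin internal control, band densitometry. Mean ± SD (n = 3), three experiments.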

[7] = system: MDA-MB-231; experiment: Up regulation of CDH1 mRNA expression in human MDA-MB-231 cells at 50 to 200 nM measured after 24 hrs by RT-PCR analysis; format: functional, cell-based; details: dose 50-200 nM
[8] = system: MDA-MB-231; experiment: Antitumor activity against human MDA-MB-231 cells xenografted in ip dosed BALB/c nu mouse assessed as down regulation of H3K79me2 expression in tumor tissue administered thrice per week for 38 days measured 1 week post last dose by Western blot analysis; format: functional, organism-based; details: dose 5-15 mg/kg, time 45.0 day; summary of the method: as §1
[9] = biological target: Histone-lysine N-methyltransferase, H3 lysine-79 specific (Homo sapiens) (UniProt Q8TEK3); experiment: Inhibition of DOT1L in human MDA-MB-231 cells assessed as down regulation of H3K79me2 expression at 200 nM by Western blot analysis; format: cell-based
Chain of Histone-lysine N-methyltransferase, H3 lysine-79 specific (Homo sapiens) (Q8TEK3 whole entry, looked up): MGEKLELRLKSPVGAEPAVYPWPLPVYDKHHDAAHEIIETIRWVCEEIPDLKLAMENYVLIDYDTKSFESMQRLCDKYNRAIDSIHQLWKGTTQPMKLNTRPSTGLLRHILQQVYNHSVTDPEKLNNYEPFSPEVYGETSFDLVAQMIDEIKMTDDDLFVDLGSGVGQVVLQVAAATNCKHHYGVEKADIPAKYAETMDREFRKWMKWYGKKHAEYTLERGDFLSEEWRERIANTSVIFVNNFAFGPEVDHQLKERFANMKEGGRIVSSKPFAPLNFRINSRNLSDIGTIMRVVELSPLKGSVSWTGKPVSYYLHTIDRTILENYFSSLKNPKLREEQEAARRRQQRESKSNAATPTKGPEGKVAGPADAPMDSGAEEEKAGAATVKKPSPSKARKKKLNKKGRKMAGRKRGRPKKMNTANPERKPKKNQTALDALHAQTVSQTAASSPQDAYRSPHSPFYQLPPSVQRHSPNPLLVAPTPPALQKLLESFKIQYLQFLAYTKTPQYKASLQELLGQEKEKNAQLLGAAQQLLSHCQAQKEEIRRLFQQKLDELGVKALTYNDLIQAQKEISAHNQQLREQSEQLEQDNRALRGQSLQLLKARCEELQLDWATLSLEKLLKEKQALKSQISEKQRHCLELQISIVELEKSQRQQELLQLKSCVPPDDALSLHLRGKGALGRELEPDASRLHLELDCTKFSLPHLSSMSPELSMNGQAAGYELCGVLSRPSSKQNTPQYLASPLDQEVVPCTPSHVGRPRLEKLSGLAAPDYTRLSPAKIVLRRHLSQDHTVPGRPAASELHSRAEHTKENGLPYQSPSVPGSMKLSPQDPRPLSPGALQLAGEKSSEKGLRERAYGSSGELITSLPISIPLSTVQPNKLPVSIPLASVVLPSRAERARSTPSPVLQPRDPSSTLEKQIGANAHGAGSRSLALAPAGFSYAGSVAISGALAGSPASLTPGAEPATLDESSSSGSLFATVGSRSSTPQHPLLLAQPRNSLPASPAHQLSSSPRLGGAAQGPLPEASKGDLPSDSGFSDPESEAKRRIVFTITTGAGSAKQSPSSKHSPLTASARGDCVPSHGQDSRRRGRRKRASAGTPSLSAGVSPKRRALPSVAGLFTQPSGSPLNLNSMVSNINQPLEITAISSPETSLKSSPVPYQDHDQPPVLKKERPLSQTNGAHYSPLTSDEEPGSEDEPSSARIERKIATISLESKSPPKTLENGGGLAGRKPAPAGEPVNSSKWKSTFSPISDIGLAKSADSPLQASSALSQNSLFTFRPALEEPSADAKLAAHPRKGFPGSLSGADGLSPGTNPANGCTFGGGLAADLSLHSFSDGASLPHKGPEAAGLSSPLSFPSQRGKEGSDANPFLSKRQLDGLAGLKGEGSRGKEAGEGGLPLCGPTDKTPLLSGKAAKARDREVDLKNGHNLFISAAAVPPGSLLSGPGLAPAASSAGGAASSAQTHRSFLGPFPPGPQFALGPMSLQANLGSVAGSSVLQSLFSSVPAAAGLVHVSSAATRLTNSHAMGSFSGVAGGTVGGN
Summary of the method: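 MDA-MB-231 lysates were made in 2× SDS sample buffer with vanadate and fluoride. 5-20 μg protein was run on 8–15% SDS-PAGE and blotted to PVDF. Membranes were blocked in 5% BSA, probed for H3K79me2 with total histone H3, and detected by ECL. Mean ± SD (n = 3), representative of three separate experiments.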

[10] = Selectivity ratio of IC50 for human MCF-10A cells to IC50 for human SNU-638 cells
Summary of the method: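 Cytotoxicity by SRB assay: cells seeded in 96-well plates and treated with compounds; fixed, stained with 0.4% SRB in 1% acetic acid, dye dissolved in 10 mM Tris (pH 10.0), absorbance read at 515 nm. IC50 by non-linear regression, means of at least three experiments; ratio of MCF10A IC50 to cancer-line IC50.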

[11] = system: MDA-MB-231; experiment: Down regulation of CDH2 expression in human MDA-MB-231 cells at 50 to 200 nM measured after 48 hrs by Western blot analysis; format: functional, cell-based; details: dose 50-200 nM; summary of the method: as §2
[12] = system: MDA-MB-231; experiment: Antimetastatic activity against human MDA-MB-231 cells xenografted in BALB/c nu mouse assessed as up regulation of E-cadherin expression in tumor tissue at 5 to 15 mg/kg, ip administered thrice per week for 38 days measured 1 week post last dose by H and E staining based immunohistochemical analysis; format: functional, organism-based; details: dose 5-15 mg/kg, time 45.0 day
Summary of the method: (§3)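 Tumors and lungs from orthotopic MDA-MB-231/Luc nude mice (ip dosing three times weekly, 38 days) fixed in 4% PFA, paraffin-embedded, sectioned, antigen-retrieved. Lungs H&E-stained for metastatic cells; tumor sections immunostained for Ki67, H3K79me2, E-cadherin, vimentin with HRP detection, hematoxylin counterstain, imaged at 200×.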

[13] = system: MDA-MB-231; experiment: Down regulation of CDH2 mRNA expression in human MDA-MB-231 cells at 50 to 200 nM measured after 24 hrs by RT-PCR analysis; format: functional, cell-based; details: dose 50-200 nM
[14] = system: MDA-MB-231; experiment: Up regulation of CDH1 expression in human MDA-MB-231 cells at 50 to 200 nM measured after 48 hrs by Western blot analysis; format: functional, cell-based; details: dose 50-200 nM; summary of the method: as §2
[15] = system: MDA-MB-231; experiment: Antimetastatic activity against human MDA-MB-231 cells xenografted in BALB/c nu mouse assessed as down regulation of H3K79me2 expression in tumor tissue at 5 to 15 mg/kg, ip administered thrice per week for 38 days measured 1 week post last dose by H and E staining based immunohistochemical analysis; format: functional, organism-based; details: dose 5-15 mg/kg, time 45.0 day; summary of the method: as §3
[16] = Selectivity ratio of IC50 for human MCF-10A cells to IC50 for human HCT-116 cells; format: toxicity; details: MCF-10A cells versus HCT-116 cells, read-out: Ratio IC50
[17] = biological target: Histone-lysine N-methyltransferase, H3 lysine-79 specific (Homo sapiens) (UniProt Q8TEK3); experiment: Inhibition of DOT1L in human MDA-MB-231 cells assessed as effect on histone H3 methylation at 50 to 200 nM by Western blot analysis; format: cell-based; details: dose 50-200 nM
Summary of the method: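 MDA-MB-231 cell lysates in 2× SDS buffer, protein by BCA; 5–20 μg on 8–15% SDS-PAGE, transferred to PVDF, BSA-blocked and probed with antibodies to H3K4me2, H3K27me2, H3K36me2, H3K79me2 and total histone H3; ECL detection. Mean ± SD (n = 3), three separate experiments.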

O=C(NCC[Se][Se]CCNC(=O)/C(Cc1ccccc1)=N/O)/C(Cc1ccccc1)=N/O
IC50 [1]: 80 nM
Activity [2]: Dose-dependent effect
Activity [3]: Dose-dependent effect
Activity [4]: Non-Toxic
Activity [5]: Dose-dependent effect
Activity [6]: Active
Activity [7]: Active
Activity [8]: Dose-dependent effect
H3K79me2 downregulation (active/not active) [9]: Active
Ratio IC50 [10]: >100
Activity [11]: Active
Activity [12]: Active
Activity [13]: Active
Activity [14]: Active
Activity [15]: Active
selectivity ratio [16]: > 100
inhibition [17]: Active
